# Laboratory results published in ChEMBL document CHEMBL4613220, “Identification of small molecule inhibitors of human COQ7” (Bioorg Med Chem, 2020).
# “And” between values parts separate entries of the source, which are not always exact repeats. Equal values may be shown once. The source made the active and inactive calls. The calls are words filed in the database; no cut-off is given here.
# Experiments:
# [1] = target: T1, 5-demethoxyubiquinone hydroxylase, mitochondrial (Homo sapiens) (UniProt Q99807); test: Inhibition of COQ7 in human HeLa cells assessed as DMQ10 level per well at 10 uM after 2 days by HPLC analysis; assay type: cell-based
# T1 sequence (whole entry): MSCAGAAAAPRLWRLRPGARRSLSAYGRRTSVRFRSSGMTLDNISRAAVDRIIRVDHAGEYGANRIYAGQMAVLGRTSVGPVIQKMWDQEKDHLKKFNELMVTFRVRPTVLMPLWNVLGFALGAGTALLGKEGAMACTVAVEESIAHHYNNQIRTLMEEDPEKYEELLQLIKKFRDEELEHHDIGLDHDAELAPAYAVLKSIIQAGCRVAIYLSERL
# Outline: (§1)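 HeLa cells cultured overnight, then exposed 48 hr to compound (single 30 µM screen, 10 µM, or graded doses); 0.5-1.0% DMSO controls. Quinones extracted with ethanol/n-hexane after K3Fe(CN)6 oxidation and UQ9 internal standard, then resolved by C18 HPLC with UV at 275 nm. DMQ10 and UQ10 reported as ng/well and DMQ10 as % of total quinone; mean of duplicates.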
# [2] = target: T1, 5-demethoxyubiquinone hydroxylase, mitochondrial (Homo sapiens); test: Inhibition of COQ7 in human HeLa cells assessed as UQ10 level per well at 10 uM after 2 days by HPLC analysis; assay type: cell-based; outline: as §1
# [3] = target: T1, 5-demethoxyubiquinone hydroxylase, mitochondrial (Homo sapiens); test: Inhibition of COQ7 in human HeLa cells assessed as DMQ10 level per well at 10 uM after 2 days by HPLC analysis relative to control; assay type: cell-based; set-up: scale not given: the % may be the effect or the level left; outline: as §1
# [4] = (§2) Cytotoxicity against human WI38 cells assessed as growth inhibition after 4 days by cell-titer-Glo assay; assay type: cell-based, WI-38; conditions: WI-38 cells
# Outline: (§3)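 WI-38 normal fibroblasts grown in DMEM + 10% FBS at 37 °C, 5% CO2. Pre-cultured 24 hr, then exposed to compound at 0-30 µM for 4 days. Viability read by CellTiter-Glo 2.0; GI50 by linear interpolation of concentration-response curves, mean of triplicates.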
# [5] = target: T1, 5-demethoxyubiquinone hydroxylase, mitochondrial (Homo sapiens); test: Inhibition of COQ7 in human HeLa cells assessed as DMQ10 accumulation at 30 uM after 2 days by HPLC analysis relative to control; assay type: cell-based; set-up: scale not given: the % may be the effect or the level left; outline: as §1
# [6] = target: T1, 5-demethoxyubiquinone hydroxylase, mitochondrial (Homo sapiens); test: Inhibition of COQ7 in human HeLa cells assessed as DMQ10 accumulation at 10 uM after 2 days by HPLC analysis relative to control; assay type: cell-based; set-up: scale not given: the % may be the effect or the level left; outline: as §1
# WI-38 = test: as §2; assay type: cell-based; conditions: wi-38, 96 h, 96 h; outline: as §3
# PANC-1 = test: Growth inhibition of human PANC1 cells after 3 days by cell-titer-Glo assay; assay type: functional; conditions: PANC-1, 72 h
# Outline: (§4)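 Cells pre-cultured 24 hr, then exposed to a range of compound concentrations for a further 3 days. Viable cells counted by CellTiter-Glo 2.0 luminescence; GI50 obtained by linear interpolation of concentration-response curves, mean of triplicates. Medium: DMEM + 10% FBS for HeLa and PANC-1, EMEM for C3A, F-12K for PC-3; 37 °C, 5% CO2.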
# C3A [7] = test: Growth inhibition of human C3A cells assessed as growth inhibition after 3 days by cell-titer-Glo assay; assay type: functional; conditions: 72 h; outline: as §4
# HeLa = test: Growth inhibition of human HeLa cells assessed as growth inhibition after 3 days by cell-titer-Glo assay; assay type: functional; conditions: 72 h; outline: as §4
# PC-3 = test: Cytotoxicity against human PC3 cells assessed as growth inhibition after 3 days by cell-titer-Glo assay; assay type: functional; conditions: PC-3, 72 h; outline: as §4
# C3A [8] = test: Growth inhibition of human C3A cells after 3 days in presence of 10 mM 2-DG by cell-titer-Glo assay; assay type: functional; conditions: 72 h
# Outline: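 C3A cells in EMEM + 10% FBS with 10 mM 2-deoxyglucose in the medium to block glycolysis. Pre-cultured 24 hr, then exposed to graded compound concentrations for 3 further days. Viable cells quantified by CellTiter-Glo 2.0; GI50 by linear interpolation, mean of triplicates.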
# [9] = target: T1, 5-demethoxyubiquinone hydroxylase, mitochondrial (Homo sapiens); test: Inhibition of COQ7 in human PANC1 cells assessed as DMQ10 accumulation at 10 uM after 24 hrs by HPLC analysis relative to control; assay type: cell-based; set-up: scale not given: the % may be the effect or the level left; conditions: PANC-1
# Outline: (§5)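 Cells (2 or 4 x 10^5/well) cultured overnight, then exposed 24 hr to compound at 10 µM; DMSO controls. Cells suspended in PBS with 5% K3Fe(CN)6, 0.12 µg UQ9 added as internal standard, quinones extracted in ethanol/n-hexane (2:5). Reverse-phase C18 HPLC, isocratic diisopropyl ether/methanol (1:9), 30 °C, UV 275 nm; DMQ10 at 10.2 min. DMQ10 reported as ng/well and % of total quinone; duplicate wells.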
# [10] = target: T1, 5-demethoxyubiquinone hydroxylase, mitochondrial (Homo sapiens); test: Inhibition of COQ7 in human PC3 cells assessed as DMQ10 accumulation at 10 uM after 24 hrs by HPLC analysis relative to control; assay type: cell-based; set-up: scale not given: the % may be the effect or the level left; conditions: PC-3; outline: as §5
# [11] = target: T1, 5-demethoxyubiquinone hydroxylase, mitochondrial (Homo sapiens); test: Inhibition of COQ7 in human C3A cells assessed as DMQ10 level per well at 10 uM after 1 day by HPLC analysis (reference value: 7.4 ng); assay type: cell-based; outline: as §5
# [12] = target: T1, 5-demethoxyubiquinone hydroxylase, mitochondrial (Homo sapiens); test: Inhibition of COQ7 in human HeLa cells assessed as DMQ10 level per well at 10 uM after 1 day by HPLC analysis (reference value: 6.8 ng); assay type: cell-based; outline: as §5
# C3A [13] = test: Antiproliferative activity against human C3A cells at 10 uM assessed as increase in cell death incubated for 24 hrs and measured after 3 days
# [14] = target: T1, 5-demethoxyubiquinone hydroxylase, mitochondrial (Homo sapiens); test: Inhibition of COQ7 in human HeLa cells assessed as DMQ10 accumulation at 5 uM after 2 days by HPLC analysis; assay type: cell-based; outline: as §1
# [15] = target: T1, 5-demethoxyubiquinone hydroxylase, mitochondrial (Homo sapiens); test: Inhibition of COQ7 in human HeLa cells assessed as DMQ10 accumulation at 20 uM after 2 days by HPLC analysis; assay type: cell-based; outline: as §1
# [16] = target: T1, 5-demethoxyubiquinone hydroxylase, mitochondrial (Homo sapiens); test: Inhibition of COQ7 in human BxPC3 cells assessed as DMQ10 accumulation at 10 uM after 1 day by HPLC analysis relative to control; assay type: cell-based; set-up: scale not given: the % may be the effect or the level left; conditions: BXPC-3; outline: as §5
# [17] = target: T1, 5-demethoxyubiquinone hydroxylase, mitochondrial (Homo sapiens); test: Inhibition of COQ7 in human PANC1 cells assessed as DMQ10 accumulation at 10 uM after 1 day by HPLC analysis relative to control; assay type: cell-based; set-up: scale not given: the % may be the effect or the level left; conditions: PANC-1; outline: as §5
# [18] = target: T1, 5-demethoxyubiquinone hydroxylase, mitochondrial (Homo sapiens); test: Inhibition of COQ7 in human PC3 cells assessed as DMQ10 accumulation at 10 uM after 1 day by HPLC analysis relative to control; assay type: cell-based; set-up: scale not given: the % may be the effect or the level left; conditions: PC-3; outline: as §5
# [19] = target: T1, 5-demethoxyubiquinone hydroxylase, mitochondrial (Homo sapiens); test: Inhibition of COQ7 in human HeLa cells assessed as DMQ10 accumulation at 10 uM after 1 day by HPLC analysis relative to control; assay type: cell-based; set-up: scale not given: the % may be the effect or the level left; outline: as §5
# [20] = target: T1, 5-demethoxyubiquinone hydroxylase, mitochondrial (Homo sapiens); test: Inhibition of COQ7 in human C3A cells assessed as DMQ10 accumulation at 10 uM after 1 day by HPLC analysis relative to control; assay type: cell-based; set-up: scale not given: the % may be the effect or the level left; outline: as §5
smiles,measurement,setting,value
Oc1cc(C2CCC2)nn1-c1ccccn1,Activity,[1],0 ng
same,Activity,[2],24.4 ng
same,Activity,[3],0%
same,GI50 at 96 h,[4],25 µM
COc1ccc(-n2nc(-c3ccccc3)cc2O)nc1,Activity,[1],0 ng
same,Activity,[2],6.7 ng
same,Activity,[3],0%
same,GI50 at 96 h,[4],25.4 µM
Oc1cc(C2CCCC2)nn1-c1ccccn1,Activity,[1],5.8 ng
same,Activity,[2],12.1 ng
same,Activity,[3],32.4%
same,GI50 at 96 h,[4],12.7 µM
Oc1cc(-c2ccccc2)nn1-c1ccccn1,Activity,[1],1.3 ng
same,Activity,[2],17.1 ng
same,Activity,[3],7.1%
same,GI50 at 96 h,[4],20.8 µM
same,Activity,[5],> 30%
same,Activity,[6],19.3%
Oc1cc(-c2ccccc2)nn1-c1ccccc1,Activity,[1],0 ng
same,Activity,[2],28.5 ng
same,Activity,[3],0%
same,GI50 at 96 h,[4],> 30 µM
Oc1cc(-c2ccccc2)nn1-c1ccc(Cl)cn1,Activity,[1],13.2 ng
same,Activity,[2],12.2 ng
same,Activity,[3],52%
same,GI50 at 96 h,[4],19 µM
same,GI50,WI-38,19 µM
same,GI50,PANC-1,> 12 µM
same,GI50,C3A [7],9 µM
same,GI50,HeLa,> 12 µM
same,GI50,PC-3,> 12 µM
same,GI50,C3A [8],6.1 µM
same,Activity,[9],11.4%
same,Activity,[10],27.6%
same,Activity,[11],7.8 ng
same,Activity,[12],7.9 ng
same,Activity,C3A [13],inactive
Oc1cc(CC2CCCCC2)nn1-c1ccccn1,Activity,[1],6.6 ng
same,Activity,[2],8.8 ng
same,Activity,[3],42.9%
same,GI50 at 96 h,[4],17.5 µM
Oc1c(I)cc(Cl)c2cccnc12,Activity,[14],Active
same,Activity,[15],inactive
same,Activity,[16],< 5%
same,Activity,[17],< 5%
same,Activity,[18],< 5%
same,Activity,[19],> 20%
same,Activity,[20],> 20%
Clc1cc(-c2ccccc2)nn1-c1ccccn1,Activity,[1],0 ng
same,Activity,[2],35.7 ng
same,Activity,[3],0%
same,GI50 at 96 h,[4],> 30 µM
Oc1cc(-c2ccccc2)nn1-c1ccc(C(F)(F)F)cn1,Activity,[1],9.2 ng
same,Activity,[2],9.4 ng
same,Activity,[3],49.5%
same,GI50 at 96 h,[4],9.4 µM
Oc1cc(-c2ccccc2)nn1-c1cccnc1,Activity,[1],0 ng
same,Activity,[2],23.7 ng
same,Activity,[3],0%
same,GI50 at 96 h,[4],> 30 µM
Oc1cc(-c2ccccc2)nn1-c1ccc(F)cn1,Activity,[1],1.8 ng
same,Activity,[2],14.8 ng
same,Activity,[3],10.8%
same,GI50 at 96 h,[4],28.9 µM
Oc1cc(-c2ccccc2)nn1-c1cc(Cl)ccn1,Activity,[1],0 ng
same,Activity,[2],22.7 ng
same,Activity,[3],0%
same,GI50 at 96 h,[4],> 30 µM
Oc1cc(-c2ccccc2)nn1-c1ncccc1Cl,Activity,[1],0 ng
same,Activity,[2],20.7 ng
same,Activity,[3],0%
same,GI50 at 96 h,[4],> 30 µM
CS(=O)(=O)c1ccc(-n2nc(-c3ccccc3)cc2O)nc1,Activity,[1],2.2 ng
same,Activity,[2],17.8 ng
same,Activity,[3],11%
same,GI50 at 96 h,[4],> 30 µM
Oc1cc(-c2ccccc2)nn1-c1ccncc1,Activity,[1],0 ng
same,Activity,[2],33.7 ng
same,Activity,[3],0%
same,GI50 at 96 h,[4],> 30 µM
Cc1ccc(-n2nc(-c3ccccc3)cc2O)nc1,Activity,[1],7.3 ng
same,Activity,[2],15.4 ng
same,Activity,[3],32.2%
same,GI50,WI-38,26.3 µM and > 12 µM
same,GI50,PANC-1,> 12 µM
same,GI50,C3A [7],18.5 µM
same,GI50,HeLa,> 12 µM
same,GI50,PC-3,> 12 µM
same,GI50,C3A [8],20.2 µM
same,Activity,[9],8.7%
same,Activity,[10],14%
same,Activity,C3A [13],inactive
Nc1ccc(-n2nc(-c3ccccc3)cc2O)nc1,Activity,[1],2.6 ng
same,Activity,[2],23.4 ng
same,Activity,[3],10%
same,GI50 at 96 h,[4],> 30 µM
Oc1cc(C2CCCCC2)nn1-c1ccccn1,Activity,[1],5.5 ng
same,Activity,[2],5.9 ng
same,Activity,[3],20.7%
same,GI50 at 96 h,[4],9.1 µM
Oc1cc(CCc2ccccc2)nn1-c1ccccn1,Activity,[1],9.3 ng
same,Activity,[2],8.8 ng
same,Activity,[3],51.4%
same,GI50 at 96 h,[4],9.6 µM
